The source made the active and inactive calls. The calls are words filed in the database; no cut-off is given here.
Assays:
[1] = tested on: Microglia; assay: Antiinflammatory activity in rat primary microglia cells assessed as inhibition of LPS-induced nitrite production at 10 uM incubated for 1 hr prior to LPS-challenge measured after 24 hrs by Greiss method; type: functional
Summary of the method: (§1)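 Rat primary glial cultures (microglia or astrocytes) pre-incubated 1 h with compound, then 24 h with LPS (10 μg/mL); nitrite in culture medium measured by Griess reaction. Means ± SD of three experiments.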

[2] = Permeability of the compound after 4 hrs by PAMPA assay; type: ADME; conditions: read-out: permeability
[3] = tested on: SH-SY5Y; assay: Neuroprotective activity against 6OHDA-induced toxicity in human SH-SY5Y cells assessed as cell viability at 10 uM after 24 hrs by MTT assay (reference value: 75%); type: functional; conditions: read-out: Activity
[4] = tested on: SH-SY5Y; assay: Cytotoxicity against human SH-SY5Y cells at 10 to 100 uM after 24 hrs by MTT assay; type: cell-based
Summary of the method: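 SH-SY5Y human neuroblastoma cells exposed to compound (10–100 μM) for 24 h; viability by MTT assay.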

[5] = Cytotoxicity against rat primary astrocytes at 10 uM after 24 hrs by MTT assay; type: cell-based; conditions: astrocyte
Summary of the method: (§2)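 Rat primary astrocyte or microglia cultures exposed 24 h to compound (10 μM); cytotoxicity assessed in vitro.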

[6] = Antioxidant activity against peroxyl radical production assessed as trolox equivalent by ORAC assay; type: functional
Summary of the method: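 Oxygen radical absorbance capacity assay, fluorescein as fluorescent probe, peroxyl radical scavenging; expressed as μmol Trolox equivalents per μmol compound, mean of n = 3 ± SD.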

[7] = Cytotoxicity against rat primary microglia cells at 10 uM after 24 hrs by MTT assay; type: cell-based; summary of the method: as §2
[8] = tested on: SH-SY5Y; assay: Neuroprotective activity against SIN1-induced toxicity in human SH-SY5Y cells at 50 to 500 uM after 24 hrs by MTT assay; type: functional, cell-based
Summary of the method: (§3)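 SH-SY5Y cells pre-incubated 1 h with compound, then challenged with SIN-1 (0.5 mM; ONOO⁻ generation about 9 μM per minute by DHR method) or vehicle; viability by MTT assay. Mean ± SD, three independent experiments.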

[9] = tested on: Astrocyte; assay: Antiinflammatory activity in rat primary astrocytes assessed as inhibition of LPS-induced nitrite production at 10 uM incubated for 1 hr prior to LPS-challenge measured after 24 hrs by Greiss method; type: functional, cell-based; summary of the method: as §1
[10] = Antioxidant activity against peroxynitrite assessed as inhibition of cytochrome c nitration by Western blot analysis; type: functional
Summary of the method: (§4)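 RNase A or cytochrome c (5 μM) treated with authentic ONOO⁻ (200 μM) in presence of compound; 12% SDS-PAGE and western blot probed with anti-3-nitrotyrosine antibody.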

[11] = Antioxidant activity against peroxynitrite assessed as inhibition of alpha-synuclein nitration at 50 uM by Western blot analysis; type: functional
Summary of the method: (§5)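 α-Synuclein (5 μM) exposed to authentic ONOO⁻ (200 μM) with compound (50 μM) or 1% DMSO; 12% SDS-PAGE, western blot with anti-αS and anti-3-nitrotyrosine antibodies; densitometry of anti-nitrotyrosine blots used for dose-response. Reverse-addition ONOO⁻ control included.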

[12] = Antioxidant activity against peroxynitrite assessed as inhibition of alpha-synuclein aggregate formation at 50 uM by Western blot analysis; type: functional; summary of the method: as §5
[13] = Antioxidant activity against peroxynitrite assessed as inhibition of RNAse nitration by Western blot analysis; type: functional; summary of the method: as §4
[14] = Antioxidant activity against CO3 radical production by Western blot analysis; type: functional
[15] = Antioxidant activity against NO2 radical assessed as mono nitreated derivative formation at 50 uM by mass spectroscopic analysis; type: functional
Summary of the method: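 Compound (50 μM) preincubated with excess NaNO₂ (4 mM), converting •OH to •NO₂, then 500 μM ONOO⁻ in 50 mM potassium phosphate, pH 7.4; products analysed by chromatography with mass spectrometry, tracking nitrated-product peak.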

[16] = tested on: SH-SY5Y; assay: Neuroprotective activity against SIN1-induced toxicity in human SH-SY5Y cells assessed as cell viability at 500 uM after 24 hrs by MTT assay relative to control; type: functional; conditions: read-out: Activity; summary of the method: as §3
[17] = Antioxidant activity against OH radical production by Western blot analysis; type: functional
[18] = tested on: SH-SY5Y; assay: Neuroprotective activity against SIN1-induced toxicity in human SH-SY5Y cells assessed as cell viability at 100 uM after 24 hrs by MTT assay relative to control; type: functional; conditions: read-out: Activity; summary of the method: as §3
[19] = Antioxidant activity against peroxynitrite radical at 50 uM by mass spectroscopic analysis; type: functional
Summary of the method: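 Compound (50 μM) reacted with 500 μM ONOO⁻ in 50 mM potassium phosphate, pH 7.4, without NaNO₂; reaction products resolved chromatographically and characterised by mass spectrometry.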

[20] = tested on: SH-SY5Y; assay: Neuroprotective activity against SIN1-induced toxicity in human SH-SY5Y cells after 24 hrs by MTT assay; type: functional, cell-based; summary of the method: as §3
[21] = Antioxidant activity against NO2 radical production by Western blot analysis; type: functional
[22] = Antioxidant activity against peroxynitrite assessed as inhibition of alpha-synuclein nitration by Western blot analysis; type: functional; summary of the method: as §5

Structure (SMILES)	inhibition [1]	Papp at 4 h [2]	viability at 10 µM [3]	Activity [4]	Activity [5]	Activity [6]	Activity [7]	inhibition [9]	also measured
CC(C)(C)/[N+]([O-])=C/c1ccccc1O	Active	37.5 ×10⁻⁶ cm/s	100%	Non-toxic	Non-toxic	2.6 equiv	Non-toxic	Active	Activity [8]: inactive
CN1C(C(=O)Nc2ccccn2)=C(O)c2ccccc2S1(=O)=O [PIROXICAM]	–	1.6 ×10⁻⁶ cm/s	–	–	–	–	–	–	–
CNCCCN1c2ccccc2CCc2ccccc21 [DESIPRAMINE]	–	14.4 ×10⁻⁶ cm/s	–	–	–	–	–	–	–
CC(C)(C)c1cc(/C=[N+](\[O-])C(C)(C)C)cc(C(C)(C)C)c1O	Active	10.2 ×10⁻⁶ cm/s	100%	Non-toxic	Non-toxic	2 equiv	Non-toxic	Active	inhibition [10]: Active; inhibition [11]: Active; inhibition [12]: Active; inhibition [13]: Active; Activity [8]: inactive
CC(C)(C)/[N+]([O-])=C/c1ccccc1	–	–	–	–	–	0.014 equiv	–	–	–
CC(C)(C)/[N+]([O-])=C/c1ccc(O)cc1	Active	0.2 ×10⁻⁶ cm/s	100%	Non-toxic	Non-toxic	3.2 equiv	Non-toxic	Active	Activity [14]: Active; inhibition [10]: Active; inhibition [11]: Active; inhibition [12]: Active; Activity [15]: Active; viability at 500 µM [16]: 100%; Activity [17]: Active; viability at 100 µM [18]: 91%; inhibition [13]: Active; Activity [19]: Active; Activity [20]: Dose-dependent effect; Activity [21]: Active; inhibition [22]: Dose-dependent effect
CCn1cc(C(=O)O)c(=O)c2cc(F)c(N3CCNCC3)nc21 [ENOXACIN]	–	1.7 ×10⁻⁶ cm/s	–	–	–	–	–	–	–
